Activity calls are given as the source filed them. The rule behind the calls is not given here.
Test system: not listed separately
Assay: Cytotoxicity against human HeLa cells assessed as reduction in cell viability
Assay type: cell-based
Settings: not given

Compound | CC50
O=C(NCCC1CCCCC1)c1nc(-c2ccccn2)nc(O)c1O | 4.2 µM
C[C@H](NC(=O)c1nc(-c2ccccn2)nc(O)c1O)C1CCCCC1 | 0.6 µM
O=C(NCC1CCCCC1)c1nc(-c2ccccn2)nc(O)c1O | 3.6 µM
C[C@@H](NC(=O)c1nc(-c2cc(C(F)(F)F)ccn2)nc(O)c1O)C1CCCCC1 | 6 µM
C[C@@H](NC(=O)c1nc(-c2ccccn2)nc(O)c1O)C1CCCCC1 | 3.2 µM
Cc1ccnc(-c2nc(O)c(O)c(C(=O)N[C@H](C)C3CCCCC3)n2)c1 | 2.7 µM

Molecular target: Cytochrome P450 3A4 (Homo sapiens, UniProt P08684)
Assay: Inhibition of human microsomal CYP3A4 expressed in baculovirus infected insect cells using luciferin-IPA as substrate preincubated with enzyme/substrate mixture for 30 mins followed by further incubation with NADPH for 30 mins by CYP450 luciferase Glo assay
Assay type: ADME
Settings: not given

Sequence of Cytochrome P450 3A4 (P08684 whole entry): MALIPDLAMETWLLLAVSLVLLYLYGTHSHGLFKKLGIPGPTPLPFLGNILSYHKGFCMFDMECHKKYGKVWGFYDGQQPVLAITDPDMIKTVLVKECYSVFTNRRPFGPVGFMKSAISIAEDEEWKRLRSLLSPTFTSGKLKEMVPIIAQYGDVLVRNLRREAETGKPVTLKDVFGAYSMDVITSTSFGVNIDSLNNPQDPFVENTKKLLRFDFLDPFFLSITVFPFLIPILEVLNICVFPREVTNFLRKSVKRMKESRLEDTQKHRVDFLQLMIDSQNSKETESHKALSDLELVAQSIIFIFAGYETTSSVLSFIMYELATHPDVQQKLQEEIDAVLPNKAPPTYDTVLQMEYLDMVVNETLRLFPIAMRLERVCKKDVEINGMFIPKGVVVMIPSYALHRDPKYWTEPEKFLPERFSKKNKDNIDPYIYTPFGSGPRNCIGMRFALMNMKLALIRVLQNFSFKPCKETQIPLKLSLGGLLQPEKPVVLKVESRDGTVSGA

Compound | IC50
C[C@@H](NC(=O)c1nc(-c2cc(C(F)(F)F)ccn2)nc(O)c1O)C1CCCCC1 | > 30 µM

Test system: not listed separately
Assay: Half life in human plasma at 3 uM by LC-MS/MS analysis
Assay type: ADME, cell-free
Settings: not given

Compound | half-life at 3 µM
C[C@@H](NC(=O)c1nc(-c2cc(C(F)(F)F)ccn2)nc(O)c1O)C1CCCCC1 | > 1 h

Test system: not listed separately
Assay: Selectivity index, ratio of CC50 for human HeLa cells assessed as reduction in cell viability to EC50 for wild-type HIV1 NL4-3 infected in human TZM-bl cells infected with supernatants from virus-infected human MT2 cells treated with compound for 48 to 72 hrs assessed as reduction in viral replication after 2 days by bright Glo-luciferase reporter gene assay based BiCycle assay
Assay type: toxicity
Settings: read-out: Ratio CC50/EC50
Method in brief: (§1)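 Selectivity index is CC50 from the respective cytotoxicity assay (HeLa or PBMC) divided by EC50 from the two-round MT-2/TZM-bl NL4-3 assay.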

Compound | selectivity ratio
O=C(NCCC1CCCCC1)c1nc(-c2ccccn2)nc(O)c1O | 2
C[C@H](NC(=O)c1nc(-c2ccccn2)nc(O)c1O)C1CCCCC1 | 3
O=C(NCC1CCCCC1)c1nc(-c2ccccn2)nc(O)c1O | 3
C[C@@H](NC(=O)c1nc(-c2cc(C(F)(F)F)ccn2)nc(O)c1O)C1CCCCC1 | 15
C[C@@H](NC(=O)c1nc(-c2ccccn2)nc(O)c1O)C1CCCCC1 | 5
Cc1ccnc(-c2nc(O)c(O)c(C(=O)N[C@H](C)C3CCCCC3)n2)c1 | 13

Molecular target: Voltage-gated inwardly rectifying potassium channel KCNH2 (Homo sapiens, UniProt Q12809)
Assay: Displacement of Tracer Red from human ERG measured after 4 hrs by fluorescence polarization assay
Settings: not given

Sequence of Voltage-gated inwardly rectifying potassium channel KCNH2 (Q12809 whole entry): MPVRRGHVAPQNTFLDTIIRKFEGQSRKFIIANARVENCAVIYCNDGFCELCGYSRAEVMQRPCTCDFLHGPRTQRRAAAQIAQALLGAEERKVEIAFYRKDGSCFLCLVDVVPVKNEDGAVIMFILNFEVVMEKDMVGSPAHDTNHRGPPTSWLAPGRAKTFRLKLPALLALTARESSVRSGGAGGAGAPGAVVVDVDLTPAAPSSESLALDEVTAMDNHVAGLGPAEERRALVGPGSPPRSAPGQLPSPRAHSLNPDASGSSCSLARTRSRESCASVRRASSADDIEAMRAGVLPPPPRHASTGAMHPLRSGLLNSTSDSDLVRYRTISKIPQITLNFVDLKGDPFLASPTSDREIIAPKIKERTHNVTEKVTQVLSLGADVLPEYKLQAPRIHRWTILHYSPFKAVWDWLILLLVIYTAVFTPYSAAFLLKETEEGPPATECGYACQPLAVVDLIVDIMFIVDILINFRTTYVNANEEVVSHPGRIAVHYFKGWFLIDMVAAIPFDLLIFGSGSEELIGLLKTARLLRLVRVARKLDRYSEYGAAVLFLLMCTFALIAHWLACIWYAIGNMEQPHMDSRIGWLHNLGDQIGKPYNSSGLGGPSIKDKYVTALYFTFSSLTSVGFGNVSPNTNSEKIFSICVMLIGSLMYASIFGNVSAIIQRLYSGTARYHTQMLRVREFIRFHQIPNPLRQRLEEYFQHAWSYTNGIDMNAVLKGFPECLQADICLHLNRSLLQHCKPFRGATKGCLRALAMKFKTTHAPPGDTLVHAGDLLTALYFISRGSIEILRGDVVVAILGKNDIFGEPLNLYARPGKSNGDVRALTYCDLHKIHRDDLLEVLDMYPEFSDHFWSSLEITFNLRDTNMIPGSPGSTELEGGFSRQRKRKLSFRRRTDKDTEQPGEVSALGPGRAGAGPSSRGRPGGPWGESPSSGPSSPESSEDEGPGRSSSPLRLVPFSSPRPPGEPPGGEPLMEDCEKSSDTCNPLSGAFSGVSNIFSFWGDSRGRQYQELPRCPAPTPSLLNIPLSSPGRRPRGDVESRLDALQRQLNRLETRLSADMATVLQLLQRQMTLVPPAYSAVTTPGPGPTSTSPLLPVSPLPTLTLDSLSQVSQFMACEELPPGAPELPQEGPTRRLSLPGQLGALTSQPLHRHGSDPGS

Compound | IC50
C[C@@H](NC(=O)c1nc(-c2cc(C(F)(F)F)ccn2)nc(O)c1O)C1CCCCC1 | > 30 µM

Test system: Human immunodeficiency virus 1
Assay: Antiviral activity against wild-type HIV1 NL4-3 infected in human TZM-bl cells infected with supernatants from virus-infected human MT2 cells treated with compound for 48 to 72 hrs assessed as reduction in viral replication after 2 days by bright Glo-luciferase reporter gene assay based BiCycle assay
Assay type: functional, organism-based
Settings: Human immunodeficiency virus 1, NL4-3, TZM
Method in brief: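 Two-round cell assay over the full replication cycle: MT-2 T cells are infected with wild-type reference strain NL4-3 in the first round, and reporter TZM-bl cells are infected in the second round. Values are given as mean ± deviation.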

Compound | EC50
O=C(NCCC1CCCCC1)c1nc(-c2ccccn2)nc(O)c1O | 2.3 µM
C[C@H](NC(=O)c1nc(-c2ccccn2)nc(O)c1O)C1CCCCC1 | 0.2 µM
O=C(NCC1CCCCC1)c1nc(-c2ccccn2)nc(O)c1O | 1.2 µM
C[C@@H](NC(=O)c1nc(-c2cc(C(F)(F)F)ccn2)nc(O)c1O)C1CCCCC1 | 0.4 µM
C[C@@H](NC(=O)c1nc(-c2ccccn2)nc(O)c1O)C1CCCCC1 | 0.7 µM
Cc1ccnc(-c2nc(O)c(O)c(C(=O)N[C@H](C)C3CCCCC3)n2)c1 | 0.2 µM

Test system: not listed separately
Assay: Cytotoxicity against phytohemagglutinin and interleukin-2-stimulated human PBMC cells assessed as reduction in cell viability measured after 7 days by MTS assay
Assay type: cell-based
Settings: not given

Compound | CC50 at 168 h
O=C(NCCC1CCCCC1)c1nc(-c2ccccn2)nc(O)c1O | 11 µM
C[C@H](NC(=O)c1nc(-c2ccccn2)nc(O)c1O)C1CCCCC1 | 2.4 µM
O=C(NCC1CCCCC1)c1nc(-c2ccccn2)nc(O)c1O | 2.6 µM
C[C@@H](NC(=O)c1nc(-c2cc(C(F)(F)F)ccn2)nc(O)c1O)C1CCCCC1 | 1.1 µM
C[C@@H](NC(=O)c1nc(-c2ccccn2)nc(O)c1O)C1CCCCC1 | 3 µM
Cc1ccnc(-c2nc(O)c(O)c(C(=O)N[C@H](C)C3CCCCC3)n2)c1 | 3.1 µM

Molecular target: Cytochrome P450 2D6 (Homo sapiens, UniProt P10635)
Assay: Inhibition of human microsomal CYP2D6 expressed in baculovirus infected insect cells using luciferin-ME as substrate preincubated with enzyme/substrate mixture for 30 mins followed by further incubation with NADPH for 30 mins by CYP450 luciferase Glo assay
Assay type: ADME
Settings: not given

Sequence of Cytochrome P450 2D6 (P10635 whole entry): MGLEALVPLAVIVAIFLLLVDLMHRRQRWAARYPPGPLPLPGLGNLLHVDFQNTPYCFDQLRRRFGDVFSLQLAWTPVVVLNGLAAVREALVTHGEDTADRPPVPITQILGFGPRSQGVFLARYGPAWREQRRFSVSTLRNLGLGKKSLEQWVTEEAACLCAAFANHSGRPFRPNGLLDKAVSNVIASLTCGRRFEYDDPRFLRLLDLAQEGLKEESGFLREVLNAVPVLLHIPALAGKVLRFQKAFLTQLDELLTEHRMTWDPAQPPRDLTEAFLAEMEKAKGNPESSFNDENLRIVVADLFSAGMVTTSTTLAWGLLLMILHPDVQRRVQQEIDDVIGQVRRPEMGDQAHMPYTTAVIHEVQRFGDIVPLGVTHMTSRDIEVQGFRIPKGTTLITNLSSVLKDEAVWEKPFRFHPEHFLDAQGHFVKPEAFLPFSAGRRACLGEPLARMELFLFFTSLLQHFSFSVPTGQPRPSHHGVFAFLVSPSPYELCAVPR

Compound | IC50
C[C@@H](NC(=O)c1nc(-c2cc(C(F)(F)F)ccn2)nc(O)c1O)C1CCCCC1 | > 30 µM

Test system: Human immunodeficiency virus 1
Assay: (§2) Inhibition of HIV1 Nucleocapsid protein (11 to 55 residues) assessed as reduction in NC-induced cTAR DNA destabilization by measuring intrinsic fluorescence using Alexa488-5'-cTAR-3'-Dabcyl oligonucleotide as substrate at 20 degree C incubated for 15 mins by fluorescence assay
Settings: not given
Method in brief: (§3)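 Fluorescence NC-inhibition assay following destabilisation of cTAR DNA, the complement of the HIV-1 transactivation response element, dual-labelled with Alexa488 dye and Dabcyl quencher. NC protein at 1 μM, so the lowest measurable IC50 is 0.5 μM.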

Compound | IC40 | IC35
Cc1ccc(-c2nc(O)c(O)c(C(=O)N[C@H](C)C3CCCCC3)n2)nc1 | 20 µM | 
C[C@@H](NC(=O)c1nc(-c2cccc(C(F)(F)F)n2)nc(O)c1O)C1CCCCC1 |  | 20 µM
C[C@@H](NC(=O)c1nc(-c2ncccc2C(F)(F)F)nc(O)c1O)C1CCCCC1 |  | 20 µM

Test system: not listed separately
Assay: as §2
Parameters: species or system Human immunodeficiency virus 1
Settings: not given
Method in brief: as §3

Compound | IC50
O=C(NCC1CCCCC1)c1nc(CCc2ccccc2)nc(O)c1O | Not Active
CN(CC1CCCCC1)C(=O)c1nc(-c2ccccn2)nc(O)c1O | Not Active
CCNC(=O)c1nc(-c2ccccn2)nc(O)c1O | Not Active
CC(C)(C)c1nc(O)c(O)c(C(=O)NCC2CCCCC2)n1 | Not Active
O=C(NCc1ccccc1)c1nc(-c2ccccn2)nc(O)c1O | Not Active
O=C(NCC1CCCCC1)c1nc(-c2ccncc2)nc(O)c1O | Not Active
O=C(NCC1CCCCC1)c1nc(-c2cccnc2)nc(O)c1O | Not Active
O=C(NCC1CCCCC1)c1nc(-c2ccccc2)nc(O)c1O | Not Active
CC(c1ccccc1)c1nc(O)c(O)c(C(=O)NCC2CCCCC2)n1 (centres undefined) | Not Active

Same assay, conditions: read-out: IC50

Compound | IC50
Cc1cccc(-c2nc(O)c(O)c(C(=O)N[C@H](C)C3CCCCC3)n2)n1 | 20 µM
Cc1ccnc(-c2nc(O)c(O)c(C(=O)N[C@@H](C)C3CCCCC3)n2)c1 | 41 µM
O=C(NC1CCCCC1)c1nc(-c2ccccn2)nc(O)c1O | 300 µM
C[C@@H](NC(=O)c1nc(-c2ccc(C(F)(F)F)cn2)nc(O)c1O)C1CCCCC1 | 23 µM
O=C(NCCC1CCCCC1)c1nc(-c2ccccn2)nc(O)c1O | 38 µM
C[C@H](NC(=O)c1nc(-c2ccccn2)nc(O)c1O)C1CCCCC1 | 47 µM
O=C(NCC1CCCCC1)c1nc(-c2ccccn2)nc(O)c1O | 167 µM
C[C@@H](NC(=O)c1nc(-c2cc(C(F)(F)F)ccn2)nc(O)c1O)C1CCCCC1 | 12 µM
CC(Cc1ccc(O)c(O)c1)C(C)Cc1ccc(O)c(O)c1 (centres undefined) [NORDIHYDROGUAIARETIC ACID] | 26 µM
CC(Cc1nc(-c2ccc(O)c(O)c2)cs1)n1cc(Cl)cn1 (centres undefined) | 110 µM
C[C@@H](NC(=O)c1nc(-c2ccccn2)nc(O)c1O)C1CCCCC1 | 42 µM
Cc1ccnc(-c2nc(O)c(O)c(C(=O)N[C@H](C)C3CCCCC3)n2)c1 | 8 µM
Cc1cccnc1-c1nc(O)c(O)c(C(=O)N[C@H](C)C2CCCCC2)n1 | 21 µM

Test system: not listed separately
Assay: Half life in mouse hepatocytes at 3 uM by LC-MS/MS analysis
Assay type: ADME, cell-based, Hepatocyte
Settings: not given

Compound | half-life at 3 µM
C[C@@H](NC(=O)c1nc(-c2cc(C(F)(F)F)ccn2)nc(O)c1O)C1CCCCC1 | 2.4 h

Molecular target: T1, Cytochrome P450 1A2 (Homo sapiens, UniProt P05177)
T1 sequence (P05177 whole entry): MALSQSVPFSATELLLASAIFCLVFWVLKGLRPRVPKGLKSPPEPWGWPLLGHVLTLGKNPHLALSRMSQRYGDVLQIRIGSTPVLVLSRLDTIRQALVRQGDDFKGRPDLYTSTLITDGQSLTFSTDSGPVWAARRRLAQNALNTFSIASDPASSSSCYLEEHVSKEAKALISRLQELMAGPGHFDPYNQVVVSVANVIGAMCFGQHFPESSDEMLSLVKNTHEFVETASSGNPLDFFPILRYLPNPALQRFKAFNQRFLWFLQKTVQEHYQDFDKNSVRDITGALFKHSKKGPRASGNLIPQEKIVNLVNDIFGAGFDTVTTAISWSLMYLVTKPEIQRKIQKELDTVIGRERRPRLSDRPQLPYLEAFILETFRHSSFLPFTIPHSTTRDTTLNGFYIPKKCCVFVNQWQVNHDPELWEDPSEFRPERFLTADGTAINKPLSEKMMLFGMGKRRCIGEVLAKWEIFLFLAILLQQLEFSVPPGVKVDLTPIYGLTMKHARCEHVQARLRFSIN
Assay: Inhibition of human microsomal CYP1A2 expressed in baculovirus infected insect cells using luciferin-1A2 as substrate preincubated with enzyme-substrate mixture for 30 mins followed by further incubation with NADPH for 30 mins by CYP450 luciferase Glo assay
Assay type: ADME
Settings: not given

Compound | IC50
C[C@@H](NC(=O)c1nc(-c2cc(C(F)(F)F)ccn2)nc(O)c1O)C1CCCCC1 | > 30 µM

Test system: not listed separately
Assay: Selectivity index, ratio of CC50 for human PBMC cells stimulated with phytohemagglutinin and interleukin-2 assessed as reduction in cell viability measured after 7 days by MTS assay to EC50 for wild-type HIV1 NL4-3 infected in human TZM-bl cells infected with supernatants from virus-infected human MT2 cells treated with compound for 48 to 72 hrs assessed as reduction in viral replication after 2 days by bright Glo-luciferase reporter gene assay based BiCycle assay
Assay type: toxicity
Settings: read-out: Ratio CC50/EC50
Method in brief: as §1

Compound | selectivity ratio at 7 days
O=C(NCCC1CCCCC1)c1nc(-c2ccccn2)nc(O)c1O | 5
C[C@H](NC(=O)c1nc(-c2ccccn2)nc(O)c1O)C1CCCCC1 | 12
O=C(NCC1CCCCC1)c1nc(-c2ccccn2)nc(O)c1O | 2
C[C@@H](NC(=O)c1nc(-c2cc(C(F)(F)F)ccn2)nc(O)c1O)C1CCCCC1 | 3
C[C@@H](NC(=O)c1nc(-c2ccccn2)nc(O)c1O)C1CCCCC1 | 4
Cc1ccnc(-c2nc(O)c(O)c(C(=O)N[C@H](C)C3CCCCC3)n2)c1 | 16

Test system: not listed separately
Assay: Half life in human hepatocytes at 3 uM by LC-MS/MS analysis
Assay type: ADME, cell-based, Hepatocyte
Settings: not given

Compound | half-life at 3 µM
C[C@@H](NC(=O)c1nc(-c2cc(C(F)(F)F)ccn2)nc(O)c1O)C1CCCCC1 | > 4 h

Molecular target: Human immunodeficiency virus type 1 integrase (Human immunodeficiency virus 1) (UniProt Q7ZJM1)
Assay: Inhibition of wild type recombinant HIV1 His6-tagged integrase expressed in Escherichia coli BL21 using 18 nucleotide 3'-biotin labeled DNA acceptor as substrate upto 10 uM preincubated for 1 hr followed by substrate addition and further incubated for 90 mins in presence of recombinant LEDGF/p75 by HTRF assay
Settings: not given

Sequence of Human immunodeficiency virus type 1 integrase (Human immunodeficiency virus 1) (Q7ZJM1 as listed by the source): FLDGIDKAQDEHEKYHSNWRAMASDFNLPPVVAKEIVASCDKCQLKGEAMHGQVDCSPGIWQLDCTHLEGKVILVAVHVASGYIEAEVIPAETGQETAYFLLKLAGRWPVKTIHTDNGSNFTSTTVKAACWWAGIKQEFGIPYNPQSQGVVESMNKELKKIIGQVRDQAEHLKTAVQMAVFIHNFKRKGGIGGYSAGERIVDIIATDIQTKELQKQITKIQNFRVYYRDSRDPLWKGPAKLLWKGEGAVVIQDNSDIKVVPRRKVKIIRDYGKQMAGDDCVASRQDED

Compound | inhibition
O=C(NCC1CCCCC1)c1nc(-c2ccccn2)nc(O)c1O | inactive

Test system: not listed separately
Assay: Half life in mouse plasma at 3 uM by LC-MS/MS analysis
Assay type: ADME, cell-free
Settings: not given

Compound | half-life at 3 µM
C[C@@H](NC(=O)c1nc(-c2cc(C(F)(F)F)ccn2)nc(O)c1O)C1CCCCC1 | > 1 h
